Article PMC7586065 (Neoplasia (New York, N.Y.), 2020)
Like-named read-outs stand apart in the source and are kept apart here. Values belong to the compound of their own block, whether it stands above or below them.

Legend:
PI3Kα [1] = settings: cited from earlier work
PI3Kγ [2] = settings: cited from earlier work
Pfeiffer = settings: data in the literature; cited from earlier work
Toledo = settings: data in the literature; cited from earlier work
OCI-LY19 = settings: data in the literature; cited from earlier work
WSU-DLCL2 = settings: data in the literature; cited from earlier work
PI3Kδ signaling = settings: read-out: EC50 of inhibition of PI3Kδ signaling; cell-based assay; cited from earlier work
[3] = Pharmacokinetics in xenograft model; type: in vivo, SCID mice; settings: CB17 SCID, mouse, plasma, po
Summary of the method: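 CB17 SCID mice bearing subcutaneous SU-DHL-6 tumours received test compound orally once daily in 1% carboxymethylcellulose/0.5% Tween 80. Heparinised blood was drawn predose and at 10, 30, 60, 120, 360, 600 and 1440 min on days 1 and 14. Plasma was spun at 4500 rpm, 10 min, 4 °C, then assayed by LC-MS/MS against a stable-isotope internal standard. Sub-LLOQ values were excluded.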

PI3Kα [4] = target: PI3Kα (Mus musculus, UniProt P42337); assay: Cell-based pAKT AlphaLISA, IGF-1 stimulated C2C12 cells
PI3Kγ [5] = target: PI3Kγ (Mus musculus, UniProt Q9JHG7); assay: Cell-based pAKT AlphaLISA, C5a stimulated RAW264.7 cells
Summary of the method: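 RAW264.7 cells (DMEM, 10% FBS, penicillin/streptomycin, 37 °C) were stimulated with 80 ng/mL C5a for 5 min and given ten test-compound concentrations (0–100 µM) in triplicate. The PI3Kδ comparator used Raji cells stimulated with 3 µg/mL anti-IgM F(ab')2 for 10 min, dosed 0–3000 nM. pAKT was quantified by AlphaLISA, and IC50 was taken from signal–concentration curves.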

[6] = 100 mg/kg, 100 mg/kg once daily oral, day 1
[7] = 100 mg/kg, 100 mg/kg once daily oral, day 14
[8] = 200 mg/kg, 200 mg/kg once daily oral, day 1
[9] = 200 mg/kg, 200 mg/kg once daily oral, day 14

PI3Kα, sequence (P42337 whole entry): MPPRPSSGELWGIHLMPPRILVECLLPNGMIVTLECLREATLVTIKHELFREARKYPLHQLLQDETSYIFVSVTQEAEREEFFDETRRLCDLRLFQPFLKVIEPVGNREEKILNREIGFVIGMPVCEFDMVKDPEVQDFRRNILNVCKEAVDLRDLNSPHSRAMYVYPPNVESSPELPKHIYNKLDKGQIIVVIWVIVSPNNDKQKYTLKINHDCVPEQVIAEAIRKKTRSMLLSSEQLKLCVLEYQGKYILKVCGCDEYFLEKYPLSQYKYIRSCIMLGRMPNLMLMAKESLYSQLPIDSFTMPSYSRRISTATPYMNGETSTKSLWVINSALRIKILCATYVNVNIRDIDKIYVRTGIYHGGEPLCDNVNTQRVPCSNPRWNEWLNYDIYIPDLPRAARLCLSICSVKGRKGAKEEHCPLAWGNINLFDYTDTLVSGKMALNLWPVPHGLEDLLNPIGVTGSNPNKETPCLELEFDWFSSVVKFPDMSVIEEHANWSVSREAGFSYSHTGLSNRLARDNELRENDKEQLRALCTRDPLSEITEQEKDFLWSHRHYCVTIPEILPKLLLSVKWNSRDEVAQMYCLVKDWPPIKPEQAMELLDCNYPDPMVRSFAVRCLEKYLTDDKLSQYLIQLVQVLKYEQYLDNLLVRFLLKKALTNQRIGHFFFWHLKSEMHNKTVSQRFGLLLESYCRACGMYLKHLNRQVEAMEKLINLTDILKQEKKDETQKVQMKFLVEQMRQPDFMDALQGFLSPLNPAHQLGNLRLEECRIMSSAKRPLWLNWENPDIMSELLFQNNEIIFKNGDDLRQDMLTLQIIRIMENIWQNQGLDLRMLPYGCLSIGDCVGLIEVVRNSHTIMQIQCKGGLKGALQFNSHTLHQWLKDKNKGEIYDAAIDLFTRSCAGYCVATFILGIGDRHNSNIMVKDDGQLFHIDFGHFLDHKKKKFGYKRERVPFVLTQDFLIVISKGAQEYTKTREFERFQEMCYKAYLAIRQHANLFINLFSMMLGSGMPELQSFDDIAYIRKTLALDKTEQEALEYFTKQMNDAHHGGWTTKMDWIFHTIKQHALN
PI3Kα, sequence (P26450 whole entry partner): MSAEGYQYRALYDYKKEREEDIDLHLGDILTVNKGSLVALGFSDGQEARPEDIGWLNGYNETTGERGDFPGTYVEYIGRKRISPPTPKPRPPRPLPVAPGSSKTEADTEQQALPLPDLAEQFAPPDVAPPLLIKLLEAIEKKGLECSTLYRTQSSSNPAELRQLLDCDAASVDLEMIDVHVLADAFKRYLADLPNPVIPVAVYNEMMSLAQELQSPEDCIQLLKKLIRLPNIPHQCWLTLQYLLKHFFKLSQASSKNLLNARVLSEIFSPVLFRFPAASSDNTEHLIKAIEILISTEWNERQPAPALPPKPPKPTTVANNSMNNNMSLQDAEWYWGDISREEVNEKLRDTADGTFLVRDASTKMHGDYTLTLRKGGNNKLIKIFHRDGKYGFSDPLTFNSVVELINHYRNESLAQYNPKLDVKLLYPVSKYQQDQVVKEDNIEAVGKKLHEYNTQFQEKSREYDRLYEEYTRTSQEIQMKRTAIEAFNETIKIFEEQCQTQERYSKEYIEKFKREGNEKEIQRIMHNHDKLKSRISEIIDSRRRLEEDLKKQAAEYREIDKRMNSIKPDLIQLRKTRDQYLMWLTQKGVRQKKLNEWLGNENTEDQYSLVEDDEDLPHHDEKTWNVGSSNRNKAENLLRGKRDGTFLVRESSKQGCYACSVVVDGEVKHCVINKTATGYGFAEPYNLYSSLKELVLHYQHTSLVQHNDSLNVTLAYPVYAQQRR
PI3Kγ, sequence (Q9JHG7 whole entry): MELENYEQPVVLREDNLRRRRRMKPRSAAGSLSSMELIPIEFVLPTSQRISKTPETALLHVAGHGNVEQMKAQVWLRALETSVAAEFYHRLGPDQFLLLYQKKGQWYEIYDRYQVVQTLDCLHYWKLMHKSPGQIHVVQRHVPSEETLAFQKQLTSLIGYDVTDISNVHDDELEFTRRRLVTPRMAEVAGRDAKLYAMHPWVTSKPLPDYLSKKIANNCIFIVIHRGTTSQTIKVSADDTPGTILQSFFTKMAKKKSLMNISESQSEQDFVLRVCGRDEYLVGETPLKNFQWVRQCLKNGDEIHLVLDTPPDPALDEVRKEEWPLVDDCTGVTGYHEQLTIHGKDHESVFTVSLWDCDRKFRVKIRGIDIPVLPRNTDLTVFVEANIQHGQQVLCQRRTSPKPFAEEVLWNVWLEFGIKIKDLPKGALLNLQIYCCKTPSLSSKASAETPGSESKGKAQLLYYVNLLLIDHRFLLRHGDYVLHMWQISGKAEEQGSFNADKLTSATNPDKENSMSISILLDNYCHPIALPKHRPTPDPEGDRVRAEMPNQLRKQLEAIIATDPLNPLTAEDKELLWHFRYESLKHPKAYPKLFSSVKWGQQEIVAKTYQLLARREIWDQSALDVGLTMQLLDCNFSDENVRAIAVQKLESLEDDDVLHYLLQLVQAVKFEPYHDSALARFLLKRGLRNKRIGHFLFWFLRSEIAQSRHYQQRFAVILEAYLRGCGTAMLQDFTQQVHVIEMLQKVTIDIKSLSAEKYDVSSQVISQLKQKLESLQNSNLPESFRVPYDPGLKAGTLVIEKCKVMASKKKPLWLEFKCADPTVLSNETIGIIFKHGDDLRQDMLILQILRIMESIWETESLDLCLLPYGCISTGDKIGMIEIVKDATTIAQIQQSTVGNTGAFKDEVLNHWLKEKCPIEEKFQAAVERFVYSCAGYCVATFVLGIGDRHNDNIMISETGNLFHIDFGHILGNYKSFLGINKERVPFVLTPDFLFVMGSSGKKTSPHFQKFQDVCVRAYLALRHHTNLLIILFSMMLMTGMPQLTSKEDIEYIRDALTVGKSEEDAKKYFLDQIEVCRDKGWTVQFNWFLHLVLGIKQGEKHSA

SMILES: COc1c(OCCCN2CCOCC2)ccc2c1N=C(NC(=O)c1cnc(N)nc1)N1CCN=C21 [Copanlisib]
IC50 (Pfeiffer): 0.849 nM
IC50 (Toledo): 3500 nM
IC50 (OCI-LY19): 1990 nM
IC50 (WSU-DLCL2): 123 nM

AUC(0-t) [3, 6]: 6930 ng·h/mL
AUC(0-t) [3, 7]: 5520 ng·h/mL
Cmax [3, 6]: 4.17 ± 9.89 µM
Cmax [3, 7]: 5.05 ± 6.05 µM
half-life ([3]; 100 mg/kg, T1/2, 100 mg/kg once daily oral, day 1): 3.4 ± 2 h
half-life ([3]; 100 mg/kg, T1/2, 100 mg/kg once daily oral, day 14): 1.8 ± 0.6 h
Tmax [3, 6]: 0.7 ± 0.3 h
Tmax [3, 7]: 0.4 ± 0.2 h
AUC(0-t) [3, 8]: 29900 ng·h/mL
AUC(0-t) [3, 9]: 22400 ng·h/mL
Cmax [3, 8]: 11.1 µM
Cmax [3, 9]: 8.09 ± 0.93 µM
half-life ([3]; 200 mg/kg, T1/2, 200 mg/kg once daily oral, day 1): 1.9 ± 0.5 h
half-life ([3]; 200 mg/kg, T1/2, 200 mg/kg once daily oral, day 14): 4.3 ± 1.1 h
Tmax [3, 8]: 0.8 ± 0.3 h
Tmax [3, 9]: 0.7 ± 0.3 h
IC50 (PI3Kα [4]): > 30000 nM
IC50 (PI3Kγ [5]): 1120 nM
SMILES: CC[C@H](Nc1ncnc2[nH]cnc12)c1nc2cccc(F)c2c(=O)n1-c1ccccc1 [Idelalisib]
EC50 (PI3Kδ signaling): 8.9 nM
